Data from ChEMBL document CHEMBL1921722, “In vitro and in vivo evaluation of select kahalalide F analogs with antitumor and antifungal activities” (Bioorg Med Chem, 2011).
Converted amounts (≈) assume the structure as drawn.

Legend:
OVCAR-8 = experiment: Cytotoxicity against human OVCAR8 cells assessed as cell growth at 800 nM by sulforhodamine B assay relative to control; format: functional; settings: read-out: Activity
MDA-MB-435 = experiment: Cytotoxicity against human MDA-MB-435 cells assessed as cell growth at 80 uM by sulforhodamine B assay relative to control; format: functional; settings: read-out: Activity
KM12 = experiment: Cytotoxicity against human KM12 cells assessed as cell growth at 80 nM by sulforhodamine B assay relative to control; format: functional; settings: read-out: Activity
SK-MEL-5 [1] = experiment: Cytotoxicity against human SK-MEL-5 cells assessed as cell growth at 8 nM by sulforhodamine B assay relative to control; format: functional; settings: read-out: Activity
UO-31 [2] = experiment: Cytotoxicity against human UO31 cells by sulforhodamine B assay; format: functional
In short: (§1)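 NCI Developmental Therapeutics Program 60-cell-line human tumor panel screen, run at NCI. A single-concentration pre-screen was followed by a five-concentration dose-response in 10-fold steps. GI50 is the concentration that reduces growth of treated cells to half that of untreated control cells. TGI is the concentration that completely halts growth.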

BT-549 [3] = experiment: Cytotoxicity against human BT549 cells assessed as cell growth at 8 uM by sulforhodamine B assay relative to control; format: functional; settings: read-out: Activity
In short: (§2)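 Run at NCI in the DTP 60-cell-line human tumor panel by standard procedure. Compounds were first screened at a single concentration, then tested at five tenfold-spaced concentrations. GI50 is the concentration reducing treated-cell growth to half that of untreated controls; TGI is the concentration completely halting growth.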

A498 = experiment: Cytotoxicity against human A498 cells assessed as cell growth at 80 nM by sulforhodamine B assay relative to control; format: functional; settings: read-out: Activity; in short: as §2
A549 = experiment: Cytotoxicity against human A549 cells assessed as cell growth at 8 uM by sulforhodamine B assay relative to control; format: functional; settings: read-out: Activity; in short: as §2
SK-MEL-28 = experiment: Cytotoxicity against human SK-MEL-28 cells assessed as cell growth at 8 uM by sulforhodamine B assay relative to control; format: functional; settings: read-out: Activity
NCI/ADR-RES = experiment: Cytotoxicity against human NCI/ADR-RES cells assessed as cell growth at 80 uM by sulforhodamine B assay relative to control; format: functional; settings: read-out: Activity
UACC-62 = experiment: Cytotoxicity against human UACC62 cells assessed as cell growth at 80 uM by sulforhodamine B assay relative to control; format: functional; settings: read-out: Activity
SNB-19 = experiment: Cytotoxicity against human SNB19 cells by sulforhodamine B assay; format: functional; in short: as §1
SF-295 = experiment: Cytotoxicity against human SF295 cells assessed as cell growth at 80 uM by sulforhodamine B assay relative to control; format: functional; settings: read-out: Activity
786-0 [4] = experiment: Cytotoxicity against human 786-0 cells assessed as cell growth at 80 nM by sulforhodamine B assay relative to control; format: functional; settings: read-out: Activity; in short: as §2
HCT-15 = experiment: Cytotoxicity against human HCT15 cells assessed as cell growth at 800 nM by sulforhodamine B assay relative to control; format: functional; settings: read-out: Activity
NCI-H23 = experiment: Cytotoxicity against human NCI-H23 cells assessed as cell growth at 8 nM by sulforhodamine B assay relative to control; format: functional; settings: read-out: Activity
SW-620 = experiment: Cytotoxicity against human SW620 cells assessed as cell growth at 80 uM by sulforhodamine B assay relative to control; format: functional; settings: read-out: Activity
SF-268 = experiment: Cytotoxicity against human SF268 cells by sulforhodamine B assay; format: functional
786-0 [5] = experiment: Cytotoxicity against human 786-0 cells assessed as cell growth at 8 uM by sulforhodamine B assay relative to control; format: functional; settings: read-out: Activity; in short: as §2
MOLT-4 = experiment: Cytotoxicity against human MOLT4 cells assessed as cell growth at 80 uM by sulforhodamine B assay relative to control; format: functional; settings: read-out: Activity
Malme-3M = experiment: Cytotoxicity against human MALME-3M cells by sulforhodamine B assay; format: functional; in short: as §1
SR = experiment: Cytotoxicity against human SR cells assessed as cell growth at 8 nM by sulforhodamine B assay relative to control; format: functional; settings: read-out: Activity
[6] = Acute toxicity in ip dosed athymic nude mouse assessed as mortality after 24 days; format: organism-based; settings: in vivo
In short: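 Female athymic nude mice, non-tumored; single IP injection, one mouse per dose level, 400, 200 and 100 mg/kg first, then 50, 25 and 12.5 mg/kg. Dose volume 0.1 ml/10 g body weight. Body weight and survival monitored; animals sacrificed on >20% weight loss or other significant toxicity.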

ACHN = experiment: Cytotoxicity against human ACHN cells assessed as cell growth at 800 nM by sulforhodamine B assay relative to control; format: functional; settings: read-out: Activity; in short: as §2
NCI-H226 [7] = experiment: Cytotoxicity against human NCI-H226 cells assessed as cell growth at 8 uM by sulforhodamine B assay relative to control; format: functional; settings: read-out: Activity
HOP-62 [8] = experiment: Cytotoxicity against human HOP62 cells by sulforhodamine B assay; format: functional
In short: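 Run by the NCI Developmental Therapeutics Program on its 60-line human tumour cell panel using the standard procedure. Compounds went through a single-concentration prescreen first, and those active by NCI criteria went on to a five-concentration growth-inhibition test. GI50 is the concentration that cuts growth of treated cells to half that of untreated control cells.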

NCI-H322M = experiment: Cytotoxicity against human NCI-H322M cells assessed as cell growth at 8 uM by sulforhodamine B assay relative to control; format: functional; settings: read-out: Activity
SK-MEL-5 [9] = experiment: Cytotoxicity against human SK-MEL-5 cells assessed as cell growth at 800 nM by sulforhodamine B assay relative to control; format: functional; settings: read-out: Activity
U-251 = experiment: Cytotoxicity against human U251 cells by sulforhodamine B assay; format: functional; in short: as §1
RXF 393 = experiment: Cytotoxicity against human RXF393 cells assessed as cell growth at 8 uM by sulforhodamine B assay relative to control; format: functional; settings: read-out: Activity
NCI-H226 [10] = experiment: Cytotoxicity against human NCI-H226 cells by sulforhodamine B assay; format: functional; in short: as §1
Hs-578T = experiment: Cytotoxicity against human Hs578T cells by sulforhodamine B assay; format: functional; in short: as §1
HT-29 = experiment: Cytotoxicity against human HT-29 cells assessed as cell growth at 80 nM by sulforhodamine B assay relative to control; format: functional; settings: read-out: Activity
Aspergillus fumigatus = experiment: Antimicrobial activity against Aspergillus fumigatus ATCC 90906 by CLSI method; format: functional, organism-based
BT-549 [11] = experiment: Cytotoxicity against human BT549 cells assessed as cell growth at 80 nM by sulforhodamine B assay relative to control; format: functional; settings: read-out: Activity; in short: as §2
UO-31 [12] = experiment: Cytotoxicity against human UO31 cells assessed as cell growth at 800 nM by sulforhodamine B assay relative to control; format: functional; settings: read-out: Activity
HOP-62 [13] = experiment: Cytotoxicity against human HOP62 cells assessed as cell growth at 80 nM by sulforhodamine B assay relative to control; format: functional; settings: read-out: Activity

With `C/C=C1\NC(=O)[C@H](Cc2ccccc2)NC(=O)[C@@H](C(C)C)NC(=O)[C@@H]([C@@H](C)CC)NC(=O)[C@H](NC(=O)[C@H](NC(=O)[C@H](CCCNCc2ccc(N3CCOCC3)cc2)NC(=O)[C@H]2CCCN2C(=O)[C@H](NC(=O)[C@@H](NC(=O)[C@@H](NC(=O)[C@H](NC(=O)CCCC(C)C)C(C)C)[C@@H](C)O)C(C)C)C(C)C)[C@@H](C)CC)[C@@H](C)OC(=O)[C@H](C(C)C)NC1=O` the growth at 0.8 µM (OVCAR-8) was 96%, the growth at 80 µM (MDA-MB-435) was -9% and the growth at 0.08 µM (KM12) was 99%. For the same compound, the growth at 0.008 µM (SK-MEL-5 [1]) was 105%, the GI50 (UO-31 [2]) was 1380 nM and the TGI (UO-31 [2]; read-out: pTGI (converted)) was 2690 nM. For the same compound, the growth at 8 µM (BT-549 [3]) was -66%, the growth at 0.08 µM (A498) was 110% and the growth at 8 µM (A549) was -65%. It also gave a growth at 8 µM (SK-MEL-28) of -85%, a growth at 80 µM (NCI/ADR-RES) of -58% and a growth at 80 µM (UACC-62) of -81%. For the same compound, the GI50 (SNB-19) was 1350 nM, the TGI (SNB-19; read-out: pTGI (converted)) was 2750 nM and the growth at 80 µM (SF-295) was -33%. The growth at 0.08 µM (786-0 [4]) was 93%, the growth at 0.8 µM (HCT-15) was 3% and the growth at 0.008 µM (NCI-H23) was 105%. The growth at 80 µM (SW-620) was -13%, the GI50 (SF-268) was 1450 nM and the growth at 8 µM (786-0 [5]) was -88%. The growth at 80 µM (MOLT-4) was 7%, the GI50 (Malme-3M) was 1700 nM and the TGI (Malme-3M; read-out: pTGI (converted)) was 3160 nM. It also gave a growth at 0.008 µM (SR) of 103%, an MTD at 576 h [6] of 12.5 mg/kg and a growth at 0.8 µM (ACHN) of 90%. It also gave a growth at 8 µM (NCI-H226 [7]) of -55%, a GI50 (HOP-62 [8]) of 1410 nM and an LC50 (HOP-62 [8]) of 5750 nM. The TGI (HOP-62 [8]; read-out: pTGI (converted)) was 2820 nM, the growth at 8 µM (NCI-H322M) was -84% and the growth at 0.8 µM (SK-MEL-5 [9]) was 90%. It also gave a GI50 (U-251) of 1000 nM, an LC50 (U-251) of 3890 nM and a TGI (U-251; read-out: pTGI (converted)) of 2000 nM. For the same compound, the growth at 8 µM (RXF 393) was -47%, the GI50 (NCI-H226 [10]) was 1660 nM and the TGI (NCI-H226 [10]; read-out: pTGI (converted)) was 3390 nM. The LC50 (Hs-578T) was greater than 75900 nM, the GI50 (Hs-578T; read-out: GI50) was 453 nM and the TGI (Hs-578T; read-out: TGI) was 444 nM. The GI50 (Hs-578T; read-out: pGI50 (converted)) was 457 nM, the TGI (Hs-578T; read-out: pTGI (converted)) was 2040 nM and the growth at 0.08 µM (HT-29) was 93%. For the same compound, the IC50 (Aspergillus fumigatus) was 5000 nM, the MFC (Aspergillus fumigatus) was 20 µM (≈ 33.1 µg/mL) and the MIC (Aspergillus fumigatus) was 10 µM (≈ 16.5 µg/mL). For the same compound, the growth at 0.08 µM (BT-549 [11]) was 95%, the growth at 0.8 µM (UO-31 [12]) was 96% and the growth at 0.08 µM (HOP-62 [13]) was 103%.
